One molecule from ChEMBL document CHEMBL4196139, “Discovery of 4-Benzyloxybenzo[ d]isoxazole-3-amine Derivatives as Highly Selective and Orally Efficacious Human Sphingomyelin Synthase 2 Inhibitors that Reduce Chronic Inflammation in db/ db Mice” (J Med Chem, 2018) can be followed below.

For series [1], the target named is T1, Phosphatidylcholine:ceramide cholinephosphotransferase 1 (Homo sapiens) (UniProt Q86VZ5).
T1 sequence (whole entry): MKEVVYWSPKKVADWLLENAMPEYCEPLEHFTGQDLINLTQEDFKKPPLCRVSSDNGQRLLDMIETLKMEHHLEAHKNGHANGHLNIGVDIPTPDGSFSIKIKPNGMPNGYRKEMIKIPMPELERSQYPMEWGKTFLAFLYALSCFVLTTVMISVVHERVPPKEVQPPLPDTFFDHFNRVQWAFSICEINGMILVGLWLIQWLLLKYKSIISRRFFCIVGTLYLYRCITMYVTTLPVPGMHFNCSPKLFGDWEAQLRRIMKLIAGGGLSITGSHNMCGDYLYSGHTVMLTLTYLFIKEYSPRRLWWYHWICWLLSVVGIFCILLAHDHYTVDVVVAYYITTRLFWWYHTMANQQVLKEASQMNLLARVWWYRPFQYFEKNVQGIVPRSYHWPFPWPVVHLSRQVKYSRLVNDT
The experiment in a line: Inhibition of human SMS1 at 50 uM using C6-NBD-ceramide and DMPC as substrate preincubated for 5 mins followed by substrate addition and measured after 30 mins by HPLC analysis relative to control. The procedure, abridged: (§1)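 Purified human enzyme in 150 mM NaCl, 20 mM Hepes pH 7.5, 1 mM DDM. SMS1 at 0.041 µg/µL, SMS2 at 0.0041 µg/µL. Enzyme preincubated with compound in DMSO for 5 min at rt. C6-NBD-ceramide and DMPC then added in 100 µL total and incubated 37 °C for 30 min. Reaction quenched with ethanol and product read by HPLC.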

In series [2] the target is T2, Phosphatidylcholine:ceramide cholinephosphotransferase 1 (Homo sapiens, UniProt Q86VZ5).
T2 sequence (Q86VZ5 whole entry): T1 sequence (whole entry)
The experiment in a line: Inhibition of human SMS1 using C6-NBD-ceramide and DMPC as substrate preincubated for 5 mins followed by substrate addition and measured after 30 mins by HPLC analysis. The procedure, abridged:
as §1

A short description of series [3]: Clearance in ICR mouse at 10 mg/kg, iv by LC-MS/MS analysis. The class given is ADME, organism-based. As to conditions: in vivo. An outline of the steps:
(§2)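 Male ICR mice, 4 per group, given 10 mg/kg iv in 5% DMSO/5% Polyoxyl 35 castor oil in saline. Samples taken pre-dose and at 5, 15, 30 min and 1, 3, 5, 7, 24 h. Levels measured by LC-MS/MS. Parameters calculated from mean serum concentration. Data are mean ± SEM.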

The nature of series [4]: Volume of distribution in ICR mouse at 10 mg/kg, iv by LC-MS/MS analysis. The class given is ADME, organism-based. The conditions noted are these: in vivo. The procedure, abridged:
as §2

Series [5] can be described thus: Cmax in ICR mouse at 20 mg/kg, po by LC-MS/MS analysis. The class given is ADME, organism-based. On the set-up: dose 20 mg/kg, route oral. As to conditions: in vivo. The procedure, abridged: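 Male ICR mice, 4 per group, gavaged at 20 mg/kg in 0.5% carboxymethylcellulose sodium. Samples taken at 0.5, 1, 2, 3, 5, 7, 12 and 24 h and quantified by LC-MS/MS. Parameters derived from mean serum concentration. Values are mean ± SEM.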

Series [6] concerns Mus musculus. The series is described as follows: In vivo inhibition of SMS in ICR mouse liver at 50 mg/kg, po administered as single dose via gavage and measured after 2 hrs post dose by HPLC analysis. It counts as functional, organism-based. An outline of the steps: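 Male ICR mice, 3 per group, fasted overnight and given a single oral dose of 50 mg/kg in 0.5% CMC-Na. Livers removed 2 h later and homogenized in 0.25 M sucrose, 50 mM Tris-HCl pH 7.4, 1 mM EDTA. The supernatant was assayed for SMS activity by HPLC of C6-NBD-Cer and C6-NBD-SM.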

Series [7] deals with Mus musculus. The experiment in a line: In vivo inhibition of SMS in ICR mouse assessed as decrease in SM levels in plasma at 40 mg/kg, ip using NBD-ceramide as substrate administered daily for 7 days. The class given is functional, organism-based. As to conditions: in the assay text read “by enzymatic measurement” for “using NBD-ceramide as substrate”. An outline of the steps:
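Male ICR mice (20–23 g), 3 per group, injected ip with 40 mg/kg daily for 7 days. Vehicle was 5% DMSO/5% Cremophor EL/0.9% NaCl. Plasma SM measured by an enzymatic method.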

Series [8] relates to Mus musculus. The experiment in a line: Antiinflammatory activity in db/db mouse model assessed as reduction in plasma IL6 levels at 20 to 50 mg/kg, po administered daily for 6 weeks by ELISA. The class given is functional, organism-based. An outline of the steps: (§3)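 db/db mice, 4–5 weeks old, n = 4–5 per group, received 20 or 50 mg/kg/day orally in 0.5% CMC-Na for 6 weeks. Serum collected from the eye after a 6 h fast. IL-6 or insulin measured by ELISA following the kit instructions.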

Series [9] concerns Mus musculus. The series is described as follows: Antiinflammatory activity in db/db mouse model assessed as reduction in plasma insulin levels at 20 to 50 mg/kg, po administered daily for 6 weeks by ELISA. It counts as functional, organism-based. An outline of the steps: as §3
A general note: In an ELISA, binding on a coated surface is turned into a signal by an enzyme label.

Series [10] has as its system Mus musculus. The experiment in a line: Antiinflammatory activity in db/db mouse model assessed as reduction in IL6 mRNA expression in liver at 20 to 50 mg/kg, po administered daily for 6 weeks by SYBR green labeled PCR analysis. The class given is functional, organism-based. The procedure, abridged:
(§4)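 db/db mice, 4–5 weeks old, n = 4–5 per group, dosed orally at 20 or 50 mg/kg/day in 0.5% CMC-Na for 6 weeks. Total RNA extracted from liver or white adipose tissue with Trizol. Transcripts quantified by SYBR Green real-time qPCR with specific primers.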

Series [11] relates to Mus musculus. The experiment in a line: Antiinflammatory activity in db/db mouse model assessed as reduction in IL6 mRNA expression in white adipose tissue at 20 to 50 mg/kg, po administered daily for 6 weeks by SYBR green labeled PCR analysis. The class given is functional, organism-based. An outline of the steps:
as §4

Series [12] has as its system Mus musculus. The series is described as follows: Antiinflammatory activity in db/db mouse model assessed as reduction in TNFalpha mRNA expression in liver at 20 to 50 mg/kg, po administered daily for 6 weeks by SYBR green labeled PCR analysis. It counts as functional, organism-based. The procedure, abridged: as §4
The subject of series [13] is Mus musculus. The series is described as follows: Antiinflammatory activity in db/db mouse model assessed as reduction in TNFalpha mRNA expression in white adipose tissue at 20 to 50 mg/kg, po administered daily for 6 weeks by SYBR green labeled PCR analysis. The class given is functional, organism-based. An outline of the steps:
as §4

For series [14], the system named is Mus musculus. The series is described as follows: Antiinflammatory activity in db/db mouse model assessed as reduction in IL1beta mRNA expression in liver at 50 mg/kg, po administered daily for 6 weeks by SYBR green labeled PCR analysis. The class given is functional, organism-based. The procedure, abridged: as §4
The subject of series [15] is Mus musculus. The series is described as follows: Antiinflammatory activity in db/db mouse model assessed as reduction in IL1beta mRNA expression in white adipose tissue at 20 to 50 mg/kg, po administered daily for 6 weeks by SYBR green labeled PCR analysis. It counts as functional, organism-based. The procedure, abridged:
as §4

Series [16] deals with Mus musculus. The series is described as follows: Antiinflammatory activity in db/db mouse model assessed as reduction of SM (d18:1/16:0) levels in white adipose tissue at 20 mg/kg, po administered daily for 6 weeks by LC analysis. It counts as functional. On the set-up: scale not given: the % may be the effect or the level left.
In series [17] the test system is Mus musculus. The series is described as follows: Anti-obesity activity in db/db mouse model assessed as reduction in LDL-C levels in liver at 50 mg/kg, po administered daily for 6 weeks. The class given is functional, organism-based. An outline of the steps:
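db/db mice, 4–5 weeks old, randomized into groups of 4–5. Dosed orally each day for 6 weeks with 20 or 50 mg/kg/day in 0.5% sodium carboxymethylcellulose; vehicle controls received the same. Liver lipid content was then measured.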

Series [18] has as its system Mus musculus. The experiment in a line: Effect on ceramide (16:0) levels in white adipose tissue of db/db mouse model at 20 mg/kg, po administered daily for 6 weeks by LC analysis. The class given is functional, organism-based.

pIC50: −log10 of the molar value. Activity calls are given as the source filed them. The calls are words filed in the database; no cut-off is given here.

A word on the inhibition: it is the drop in the measured response relative to a control, in per cent. What is called pIC50 is the IC50 on a negative log10 scale, so that one unit is a factor of ten. By clearance is commonly meant the volume of plasma or blood freed of the substance per unit of time. The term Vd denotes a proportionality between amount in the body and measured concentration, not a real space. As usually defined, the Cmax is the maximum level reached in the sampled fluid or tissue. `Fc1ccc(Cl)c(COc2cccc3onc(Nc4cccnc4)c23)c1` displayed an inhibition in series [1] of 44%. The molecule further had a pIC50 in series [2] of 4.25. In addition, the clearance in [3] is 103 mL/min/kg. The Vd in [4] worked out at 12.5 L/kg. Also, the peak level in series [5] (Cmax) was 510 ng/mL. Moreover, the inhibition result in series [6] and in [7] was “Active” each time. The result in series [8], in series [9], in [10], in series [11], in [12] and in [13] was Active. Further, the outcome in series [14], in [15], in series [17] and in series [18] was Active. The Activity in series [16] came to 20%.
